For one assay, the target named is T1, QacR(E57A) (Staphylococcus aureus, UniProt P0A0N4, E57A).
T1 sequence (P0A0N4 1-188 E57A): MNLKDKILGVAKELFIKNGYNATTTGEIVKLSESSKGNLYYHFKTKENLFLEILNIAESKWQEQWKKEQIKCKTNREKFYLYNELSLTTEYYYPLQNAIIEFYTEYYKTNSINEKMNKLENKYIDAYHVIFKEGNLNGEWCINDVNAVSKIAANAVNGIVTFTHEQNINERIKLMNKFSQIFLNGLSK
Nature of the assay: Intrinsic tryptophan fluorescence quenching, QacR. It counts as binding.

Assay [1] addresses T2, QacR(E57Q) (Staphylococcus aureus, UniProt P0A0N4, E57Q).
T2 sequence (P0A0N4 1-188 E57Q): T1 sequence (P0A0N4 1-188 E57A) with A57Q
Description: Intrinsic tryptophan fluorescence quenching, QacR. The class given is binding.

Assay [2] deals with T3, QacR(E57Q/E58Q) (Staphylococcus aureus, UniProt P0A0N4, E57Q/E58Q).
T3 sequence (P0A0N4 1-188 E57Q/E58Q): T1 sequence (P0A0N4 1-188 E57A) with A57Q, E58Q
Description: Intrinsic tryptophan fluorescence quenching, QacR. The class given is binding.

Assay [3] addresses T2, QacR(E57Q). Nature of the assay: Isothermal titration calorimetry, QacR. It counts as binding. On the technique in general: Isothermal titration calorimetry measures the heat released or taken up as one component is titrated into another.
The next assay deals with T4, QacR(E58Q) (Staphylococcus aureus, UniProt P0A0N4, E58Q).
T4 sequence (P0A0N4 1-188 E58Q): T1 sequence (P0A0N4 1-188 E57A) with A57E, E58Q
Nature of the assay: Isothermal titration calorimetry, QacR. It counts as binding.

Assay [4] deals with T3, QacR(E57Q/E58Q). Nature of the assay: Isothermal titration calorimetry, QacR. The class given is binding.
Another assay deals with T5, wt QacR (Staphylococcus aureus, UniProt P0A0N4).
T5 sequence (P0A0N4 1-188): T1 sequence (P0A0N4 1-188 E57A) with A57E
Nature of the assay: Isothermal titration calorimetry, wt QacR. The class given is binding.

A further assay deals with mutant QacR proteins. Description: Intrinsic tryptophan fluorescence quenching, mutant QacR proteins compared to wt. It counts as binding, Staphylococcus aureus. The following applies: all mutant QacR proteins of Table 2 vs wt QacR. The procedure, abridged: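 C-terminally His6-tagged QacR variants were expressed in E. coli DH5α, Ni2+-NTA purified, and dialysed into 1 M NaCl, 20 mM Tris-HCl, 5% glycerol, pH 7.5. Kd was derived from quenching of intrinsic tryptophan fluorescence intensity on ligand titration. Ligands came from 2.5 mM stocks in water, diluted in 100 mM NaCl, 15 mM Tris-HCl, 2.5% glycerol, pH 7.5. Each Kd is the mean of three independent experiments.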

The values below come from publication PMC2646753 (Biochemistry, 2008).

Substitutions are numbered along the chain they refer to.

Regarding `COc1ccc2cc3[n+](cc2c1OC)CCc1cc2c(cc1-3)OCO2` [Be, berberine], the results for the Kd at QacR(E57A), on QacR(E57Q) [1] and on QacR(E57Q/E58Q) [2] were 1880 ± 230 nM, 1390 ± 150 nM and 320 ± 150 nM, respectively. Also, the “increase in binding affinity compared to wt QacR” value at QacR(E57Q/E58Q) [2] (QacR(E57Q/E58Q) vs wt QacR) turned out to be 9 fold.

`Cc1cc(N)c2ccccc2[n+]1CCCCCCCCCC[n+]1c(C)cc(N)c2ccccc21` [Dq, dequalinium]: the Kd turned out to be 1950 ± 180 nM on QacR(E57Q) [3], 2400 ± 200 nM at QacR(E58Q), 5200 ± 3800 nM on QacR(E57Q/E58Q) [4] and 1300 ± 300 nM at wt QacR. For the same compound, at QacR(E57Q/E58Q) [4] (QacR(E57Q/E58Q) vs wt QacR, ITC), the “decrease in binding affinity compared to wt QacR” value is 4 fold.

For `CN(C)c1ccc(C(=C2C=CC(=[N+](C)C)C=C2)c2ccccc2)cc1` [MG, malachite green], the Kd at QacR(E57A) is 2980 ± 230 nM; on QacR(E57Q) [1] it was 1770 ± 170 nM; on QacR(E57Q/E58Q) [2], 1990 ± 80 nM. Besides, the “change in binding affinity of mutant QacR proteins compared to wt QacR” value in the assay with mutant QacR proteins is listed as not above 2.4 fold.

One may read the Kd as the equilibrium constant for the complex coming apart. A higher Kd goes with a looser complex.
